The nature of series [1]: In vitro pH solubility profile in Britton–Robinson buffer. The note with it: pH 6, aqueous buffer, thermodynamic from solid. Format: physicochemical. In short, it runs like this:
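Excess solid added to Britton–Robinson buffer at the set pH in a vial, rolled 4 h at ambient temperature. A sample was filtered by centrifugation through a 0.45 μm PVDF membrane. The clear filtrate was assayed by gradient reversed-phase HPLC on C18 (water/acetonitrile, 0.05 % TFA) with UV detection at 220 nm.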

Series [2] is classed as in vivo. The note with it: human, whole blood, po, 50 mg.
The subject of another series is healthy elderly subjects. Briefly: Safety and tolerability. It is filed as in vivo, human. The note with it: whole study. In short, it runs like this:
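Healthy elderly (65–80 y) male or non-childbearing female volunteers in a single-centre randomised crossover study; 20 subjects through 4 treatment periods. Each period had omeprazole 20 mg QD for 5 days and a single oral 50 mg test compound dose (fed or fasted), with washout ≥3 days. AEs, vital signs, ECGs, clinical chemistry, haematology, urinalysis and physical examination were summarised by treatment.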

A further series deals with CXCR2. The note with it: read-out: IC50 for CXCL8 binding; ref GSK, data on file; cited from earlier work.
The mark [3] stands for this setting: all treatment periods, 20 subjects.

pIC50: −log10 of the molar value. ≈ marks a conversion by molar mass, not a printed value.

Regarding `Cc1c(F)cccc1NC(=O)Nc1ccc(Cl)c(S(=O)(=O)[C@H]2CCCNC2)c1O` [danirixin, Danirixin], in series [1], the solubility (in general, how much of the substance goes into solution per volume) at 4 h was 3 µg/mL (≈ 6.79 µM). Also, the half-life – broadly, the time in which the quantity being followed falls by half – in series [2] fell in the range of 7 to 9 h. In addition, the “serious AEs” value in the series on healthy elderly subjects is given as “no serious AEs”. Besides, in the series with healthy elderly subjects (setting [3]), the “subjects reporting AEs during the study” value was found to be 45% and the “subjects reporting headaches during the study” value is 20%. Further, in the series with CXCR2, the pIC50 (as a rule, the IC50 on a negative log10 scale, so that one unit is a factor of ten) is […].

The record behind these values is publication PMC4142138 (European Journal of Drug Metabolism and Pharmacokinetics, 2014).
